Experimental findings from ChEMBL document CHEMBL1121761, “Antihypertensive pyrrolo[1,2-c]quinazolines and pyrrolo[1,2-c]quinazolinones” (1981) are described below.

SMILES strings stand for the structures.

Type in all cases: functional, Artery
The subject of assay [1] is Rattus norvegicus. The assay is described as follows: Change in systolic blood pressure after 50 mg/kg oral administration in spontaneous hypertensive rats after 4 hr. In short, it runs like this: (§1)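 Male spontaneously hypertensive rats, four per dose, received oral doses suspended in 30% PEG 200, 10% PEG 400, 10% EtOH and 50% pH 7.50 phosphate buffer at 0.5 mL/100 g. A first dose of 100 mg/kg was followed by a second dose of 50 mg/kg. Tail-cuff systolic pressure was read before dosing and 2, 4 and 24 h after each dose. Postdose readings were compared with predose readings by paired Student's t test.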

In assay [2] the test system is Rattus norvegicus. Nature of the assay: Change in systolic blood pressure after 50 mg/kg oral administration in spontaneous hypertensive rats after 24 hr. In short, it runs like this: as §1
Assay [3] has as its system Rattus norvegicus. Nature of the assay: Change in systolic blood pressure after 100 mg/kg oral administration in spontaneous hypertensive rats after 4 hr. In short, it runs like this: as §1
For assay [4], the system named is Rattus norvegicus. Nature of the assay: Change in systolic blood pressure after 50 mg/kg oral administration in spontaneous hypertensive rats after 2 hr. In short, it runs like this:
as §1

Assay [5] has as its system Rattus norvegicus. The assay is described as follows: Change in systolic blood pressure after 100 mg/kg oral administration in spontaneous hypertensive rats after 24 hr. The method in brief:
as §1

For assay [6], the system named is Rattus norvegicus. Nature of the assay: Change in systolic blood pressure after 100 mg/kg oral administration in spontaneous hypertensive rats after 2 hr. In short, it runs like this:
as §1

Assay [7] concerns Rattus norvegicus. The assay is described as follows: Change in systolic blood pressure after 33 mg/kg oral administration in spontaneous hypertensive rats after 2 hr. In short, it runs like this: (§2)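 Reference agents were given orally to male SHR, four per dose, as a suspension in PEG 200/PEG 400/EtOH/pH 7.50 phosphate buffer vehicle at 0.5 mL/100 g. Systolic pressure was measured by tail cuff before dosing and at 2, 4 and 24 h after each dose. Predose and postdose levels were compared by paired Student's t test.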

Assay [8] concerns Rattus norvegicus. The assay is described as follows: Change in systolic blood pressure after 33 mg/kg oral administration in spontaneous hypertensive rats after 4 hr. The method in brief:
as §2

Assay [9] deals with Rattus norvegicus. Nature of the assay: Change in systolic blood pressure after 33 mg/kg oral administration in spontaneous hypertensive rats after 24 hr. The method in brief:
as §2

For assay [10], the system named is Rattus norvegicus. The assay is described as follows: Change in systolic blood pressure after 25 mg/kg oral administration in spontaneous hypertensive rats after 2 hr. The method in brief: as §2
In assay [11] the test system is Rattus norvegicus. Nature of the assay: Change in systolic blood pressure after 25 mg/kg oral administration in spontaneous hypertensive rats after 24 hr. In short, it runs like this: as §2
In assay [12] the test system is Rattus norvegicus. Nature of the assay: Change in systolic blood pressure after 25 mg/kg oral administration in spontaneous hypertensive rats after 4 hr. In short, it runs like this:
as §2

Assay [13] has as its system Rattus norvegicus. The assay is described as follows: Change in systolic blood pressure after 12.5 mg/kg oral administration in spontaneous hypertensive rats after 4 hr. The method in brief:
as §2

Assay [14] has as its system Rattus norvegicus. The assay is described as follows: Change in systolic blood pressure after 12.5 mg/kg oral administration in spontaneous hypertensive rats after 24 hr. The method in brief: as §2
Assay [15] has as its system Rattus norvegicus. The assay is described as follows: Change in systolic blood pressure after 12.5 mg/kg oral administration in spontaneous hypertensive rats after 2 hr. The method in brief:
as §2

In the case of `COc1ccc2c(c1)nc(O)n1cc(C)cc21`, the Delta blood pressure in assay [1] was found to be 31; in assay [2], 12; in assay [3], 9; in assay [4], 28; in assay [5] it was 15; in assay [6] it was 6.

As for `CC(C)NCC(O)COc1cccc2ccccc12` (configuration not stated) [PROPRANOLOL], the Delta blood pressure in [7] is 27.5; in [8], 28.7; in [3] it was 45; in assay [5] it was 32.5; in [6] it was 18.7; in assay [9], 51.2.

As for `CC#Cc1c(C)cc2c3ccccc3nc(O)n12.Cl`, the Delta blood pressure in [1] is 30; in assay [2] it was 42; in assay [3] it was 27; in assay [5] it was 20.5.

`CCOC(=O)c1cc2c3ccccc3n(CCC#N)c(=O)n2c1`: the Delta blood pressure in assay [1] is 19; in assay [2] it was 59; in assay [3] it was 2; in assay [5], 45.

With `COc1cc2nc(N3CCN(C(=O)c4ccco4)CC3)nc(N)c2cc1OC` [PRAZOSIN], the Delta blood pressure in assay [10] came to 56.2; in assay [11] it was 41.2; in [12], 76.2; in assay [13] it was 48.2; in assay [14] it was 13.7; in [15], 40.

Turning to `CCOC(=O)c1cc2n(c1)CN(CCC#N)c1ccccc1-2`, the Delta blood pressure in assay [1] stood at 38; in assay [3], 11.3; in assay [4] it was 33; in assay [5], 1.2; in [6], 13.8.

Take `CCOC(=O)c1cc2c3cc(C#N)ccc3ncn2c1`: the Delta blood pressure is given as 33 in assay [1]; 6.6 in [2]; 20 in assay [3]; 21.6 in assay [4]; 20 in assay [5]; 11.6 in assay [6].

`CCOC(=O)c1cc2n(c1)CN(C)c1ccccc1-2`: the Delta blood pressure was found to be 26 in [1], 6.5 in assay [2], 31 in [5] and 29 in assay [6].

`Cc1cc2c3ccccc3nc(O)n2c1`: the Delta blood pressure in assay [2] was found to be 35; in [3] it was 39; in [4], 46; in [5], 11.

In the case of `CCOC(=O)c1cc2n(c1)CN(C(=O)OCC)c1ccccc1-2`, the Delta blood pressure stood at 42.5 in assay [1]; 23.7 in [2]; 11.2 in assay [3]; 18.7 in assay [4]; 20 in [5]; 6.2 in assay [6].

As for `CCOC(=O)c1cc2c3cc(Cl)ccc3ncn2c1`, the Delta blood pressure in [1] was determined as 31.3; in [2] it was 7.5; in [3], 16.3; in assay [4], 13.8; in assay [5], 5; in [6] it was 17.5.
